“And” between values parts separate entries of the source, which are not always exact repeats. Equal entries are not always repeated.
Tested on: U2OS
Experiment: Multiplex assay against U2OS
Format: toxicity, cell-based
Settings: human
How it was run: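 Values for tubulin, mitochondrial-mass and membrane-permeability phenotypes are per cents of cells with healthy nuclei. These cells were identified by CellPathfinder machine-learning gating of live cells that had been stained at seeding with Hoechst33342, BioTracker Green Microtubule Cytoskeleton Dye, MitoTracker Red and Annexin V Alexa Fluor 680 and imaged on a CQ1 microscope at 37°C and 5% CO2 after compound addition. The gating first set Hoechst high-intensity objects apart from normal cells, then split normal cells into healthy, pyknosed or fragmented nuclei, and pyknosed cells into mitotic or apoptotic.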

[1] = 12 h, 1 µM, compound concentration 1 uM
[2] = 12 h, 10 µM, compound concentration 10 uM
[3] = 24 h, 1 µM, compound concentration 1 uM
[4] = 24 h, 10 µM, compound concentration 10 uM
[5] = 48 h, 1 µM, compound concentration 1 uM
[6] = 48 h, 10 µM, compound concentration 10 uM

Cc1nn(C)c2nc(NNC(=O)Nc3cc(Cl)nc(Cl)c3)cc(C(C)C)c12 was tested, and the “Population Apoptotic (%)” value [1] was 76% and 72%, the “Population Fragmented Nuclei (%)” value [1] was 23% and 14% and the “Population Healthy Nuclei (%)” value [1] was 66% and 76%. For the same compound, the “Population Hoechst High Intensity Objects (%)” value [1] was 1% and 2%, the “Population Membrane Permeable-Phenotype (%)” value [1] was 5% and 10% and the “Population Mitochondria Different-Phenotype (%)” value [1] was 3% and 7%. The “Population Mitotic Cells (%)” value [1] was 24% and 27%, the “Population Normal (%)” value [1] was 98% and 97% and the “Population Pyknosed Nuclei (%)” value [1] was 9% and 8%. The “Population Tubulin-Different-Phenotype (%)” value [1] was 2% and 7%, the “Total Cell Count” value [1] was 268 and 131 and the “Population Apoptotic (%)” value [2] was 77% and 47%. The “Population Fragmented Nuclei (%)” value [2] was 21% and 15%, the “Population Healthy Nuclei (%)” value [2] was 56% and 63% and the “Population Hoechst High Intensity Objects (%)” value [2] was 7% and 4%. For the same compound, the “Population Membrane Permeable-Phenotype (%)” value [2] was 75% and 57%, the “Population Mitochondria Different-Phenotype (%)” value [2] was 46% and 63% and the “Population Mitotic Cells (%)” value [2] was 22% and 52%. For the same compound, the “Population Normal (%)” value [2] was 92% and 95%, the “Population Pyknosed Nuclei (%)” value [2] was 21% and the “Population Tubulin-Different-Phenotype (%)” value [2] was 80% and 77%. For the same compound, the “Total Cell Count” value [2] was 222 and 104, the “Population Apoptotic (%)” value [3] was 80% and 93% and the “Population Fragmented Nuclei (%)” value [3] was 20% and 17%. The “Population Healthy Nuclei (%)” value [3] was 71% and 73%, the “Population Hoechst High Intensity Objects (%)” value [3] was 0% and 2% and the “Population Membrane Permeable-Phenotype (%)” value [3] was 4% and 9%. The “Population Mitochondria Different-Phenotype (%)” value [3] was 2% and 4%, the “Population Normal (%)” value [3] was 99% and 97% and the “Population Pyknosed Nuclei (%)” value [3] was 8% and 9%. For the same compound, the “Population Tubulin-Different-Phenotype (%)” value [3] was 1% and 4%, the “Total Cell Count” value [3] was 328 and 168 and the “Population Apoptotic (%)” value [4] was 78% and 69%. The “Population Fragmented Nuclei (%)” value [4] was 19% and 16%, the “Population Healthy Nuclei (%)” value [4] was 49% and 61% and the “Population Hoechst High Intensity Objects (%)” value [4] was 5% and 2%. For the same compound, the “Population Membrane Permeable-Phenotype (%)” value [4] was 69% and 42%, the “Population Mitochondria Different-Phenotype (%)” value [4] was 58% and 51% and the “Population Mitotic Cells (%)” value [4] was 21% and 30%. The “Population Normal (%)” value [4] was 94% and 97%, the “Population Pyknosed Nuclei (%)” value [4] was 31% and 21% and the “Population Tubulin-Different-Phenotype (%)” value [4] was 77% and 57%. For the same compound, the “Total Cell Count” value [4] was 218 and 110, the “Population Apoptotic (%)” value [5] was 88% and 86% and the “Population Fragmented Nuclei (%)” value [5] was 17% and 21%. The “Population Healthy Nuclei (%)” value [5] was 75% and 65%, the “Population Hoechst High Intensity Objects (%)” value [5] was 2% and 1% and the “Population Membrane Permeable-Phenotype (%)” value [5] was 4% and 8%. The “Population Mitochondria Different-Phenotype (%)” value [5] was 3% and 4%, the “Population Mitotic Cells (%)” value [5] was 11% and 13% and the “Population Normal (%)” value [5] was 97% and 98%. The “Population Pyknosed Nuclei (%)” value [5] was 7% and 12%, the “Population Tubulin-Different-Phenotype (%)” value [5] was 2% and 5% and the “Total Cell Count” value [5] was 504 and 247. For the same compound, the “Population Apoptotic (%)” value [6] was 83% and 80%, the “Population Fragmented Nuclei (%)” value [6] was 24% and the “Population Healthy Nuclei (%)” value [6] was 43% and 48%. The “Population Hoechst High Intensity Objects (%)” value [6] was 9% and 6%, the “Population Membrane Permeable-Phenotype (%)” value [6] was 51% and the “Population Mitochondria Different-Phenotype (%)” value [6] was 46% and 63%. For the same compound, the “Population Mitotic Cells (%)” value [6] was 16% and 20%, the “Population Normal (%)” value [6] was 90% and 93% and the “Population Pyknosed Nuclei (%)” value [6] was 32% and 27%. For the same compound, the “Population Tubulin-Different-Phenotype (%)” value [6] was 49% and 57% and the “Total Cell Count” value [6] was 244 and 115.
In the case of COc1ccccc1N1CCN(CCCCNC(=O)c2ccc3ccccc3c2)CC1.Cl, the “Population Apoptotic (%)” value [1] is reported as 68% and 42%, the “Population Fragmented Nuclei (%)” value [1] is reported as 18% and 17% and the “Population Healthy Nuclei (%)” value [1] is reported as 69% and 75%. The “Population Mitochondria Different-Phenotype (%)” value [1] was 8% and 15%, the “Population Mitotic Cells (%)” value [1] was 31% and 57% and the “Population Normal (%)” value [1] was 95% and 97%. The “Total Cell Count” value [1] was 243 and 99, the “Population Apoptotic (%)” value [2] was 78% and 65% and the “Population Fragmented Nuclei (%)” value [2] was 30% and 17%. The “Population Healthy Nuclei (%)” value [2] was 39% and 51%, the “Population Mitochondria Different-Phenotype (%)” value [2] was 80% and 94% and the “Population Mitotic Cells (%)” value [2] was 21% and 34%. The “Population Normal (%)” value [2] was 91% and 93%, the “Population Pyknosed Nuclei (%)” value [2] was 30% and the “Total Cell Count” value [2] was 222 and 111. For the same compound, the “Population Apoptotic (%)” value [3] was 78% and 80%, the “Population Fragmented Nuclei (%)” value [3] was 18% and 21% and the “Population Healthy Nuclei (%)” value [3] was 68%. For the same compound, the “Population Mitochondria Different-Phenotype (%)” value [3] was 9% and 11%, the “Population Mitotic Cells (%)” value [3] was 21% and 20% and the “Population Normal (%)” value [3] was 96% and 98%. The “Population Pyknosed Nuclei (%)” value [3] was 9%, the “Total Cell Count” value [3] was 262 and 103 and the “Population Apoptotic (%)” value [4] was 90% and 100%. For the same compound, the “Population Fragmented Nuclei (%)” value [4] was 35% and 19%, the “Population Healthy Nuclei (%)” value [4] was 32% and 61% and the “Population Mitochondria Different-Phenotype (%)” value [4] was 78% and 93%. The “Population Mitotic Cells (%)” value [4] was 10% and 0%, the “Population Normal (%)” value [4] was 93% and the “Population Pyknosed Nuclei (%)” value [4] was 31%. The “Total Cell Count” value [4] was 234 and 125, the “Population Apoptotic (%)” value [5] was 72% and 88% and the “Population Fragmented Nuclei (%)” value [5] was 19% and 17%. For the same compound, the “Population Healthy Nuclei (%)” value [5] was 71% and 64%, the “Population Mitochondria Different-Phenotype (%)” value [5] was 3% and the “Population Mitotic Cells (%)” value [5] was 27% and 12%. For the same compound, the “Population Normal (%)” value [5] was 95% and 96%, the “Population Pyknosed Nuclei (%)” value [5] was 9% and the “Total Cell Count” value [5] was 362 and 144. The “Population Apoptotic (%)” value [6] was 93% and 86%, the “Population Fragmented Nuclei (%)” value [6] was 38% and 23% and the “Population Healthy Nuclei (%)” value [6] was 27% and 37%. For the same compound, the “Population Mitochondria Different-Phenotype (%)” value [6] was 69% and 77%, the “Population Mitotic Cells (%)” value [6] was 6% and 13% and the “Population Normal (%)” value [6] was 91% and 87%. The “Population Pyknosed Nuclei (%)” value [6] was 34% and 39% and the “Total Cell Count” value [6] was 256 and 111.
For NCCc1cn(S(=O)(=O)c2c(Cl)nc3sccn23)c2ccccc12.O=C(O)C(=O)O, the “Population Apoptotic (%)” value [1] was 66% and 81%, the “Population Fragmented Nuclei (%)” value [1] was 30% and 17% and the “Population Healthy Nuclei (%)” value [1] was 58% and 72%. The “Population Hoechst High Intensity Objects (%)” value [1] was 1%, the “Population Membrane Permeable-Phenotype (%)” value [1] was 9% and 4% and the “Population Mitochondria Different-Phenotype (%)” value [1] was 6% and 8%. The “Population Mitotic Cells (%)” value [1] was 33% and 18%, the “Population Normal (%)” value [1] was 98% and the “Population Pyknosed Nuclei (%)” value [1] was 10% and 9%. For the same compound, the “Population Tubulin-Different-Phenotype (%)” value [1] was 6%, the “Total Cell Count” value [1] was 280 and 116 and the “Population Apoptotic (%)” value [2] was 71% and 82%. The “Population Fragmented Nuclei (%)” value [2] was 26% and 20%, the “Population Healthy Nuclei (%)” value [2] was 42% and 53% and the “Population Hoechst High Intensity Objects (%)” value [2] was 5% and 4%. The “Population Membrane Permeable-Phenotype (%)” value [2] was 42% and 30%, the “Population Mitochondria Different-Phenotype (%)” value [2] was 60% and 71% and the “Population Mitotic Cells (%)” value [2] was 28% and 17%. The “Population Normal (%)” value [2] was 94% and 95%, the “Population Pyknosed Nuclei (%)” value [2] was 30% and 26% and the “Population Tubulin-Different-Phenotype (%)” value [2] was 59% and 50%. For the same compound, the “Total Cell Count” value [2] was 221 and 115, the “Population Apoptotic (%)” value [3] was 69% and 78% and the “Population Fragmented Nuclei (%)” value [3] was 25% and 20%. The “Population Healthy Nuclei (%)” value [3] was 66% and 70%, the “Population Hoechst High Intensity Objects (%)” value [3] was 1% and the “Population Membrane Permeable-Phenotype (%)” value [3] was 6% and 9%. For the same compound, the “Population Mitochondria Different-Phenotype (%)” value [3] was 5% and 7%, the “Population Mitotic Cells (%)” value [3] was 30% and 21% and the “Population Normal (%)” value [3] was 98%. For the same compound, the “Population Pyknosed Nuclei (%)” value [3] was 8% and 9%, the “Population Tubulin-Different-Phenotype (%)” value [3] was 3% and 7% and the “Total Cell Count” value [3] was 326 and 151. For the same compound, the “Population Apoptotic (%)” value [4] was 83% and 86%, the “Population Fragmented Nuclei (%)” value [4] was 29% and 20% and the “Population Healthy Nuclei (%)” value [4] was 38% and 46%. The “Population Hoechst High Intensity Objects (%)” value [4] was 6% and 3%, the “Population Membrane Permeable-Phenotype (%)” value [4] was 26% and the “Population Mitochondria Different-Phenotype (%)” value [4] was 63% and 67%. For the same compound, the “Population Mitotic Cells (%)” value [4] was 16% and 13%, the “Population Normal (%)” value [4] was 93% and 96% and the “Population Pyknosed Nuclei (%)” value [4] was 31% and 33%. For the same compound, the “Population Tubulin-Different-Phenotype (%)” value [4] was 26% and 38%, the “Total Cell Count” value [4] was 240 and 116 and the “Population Apoptotic (%)” value [5] was 81% and 85%. For the same compound, the “Population Fragmented Nuclei (%)” value [5] was 21%, the “Population Healthy Nuclei (%)” value [5] was 70% and 66% and the “Population Hoechst High Intensity Objects (%)” value [5] was 1% and 6%. For the same compound, the “Population Membrane Permeable-Phenotype (%)” value [5] was 5% and 10%, the “Population Mitochondria Different-Phenotype (%)” value [5] was 4% and 7% and the “Population Mitotic Cells (%)” value [5] was 18% and 14%. For the same compound, the “Population Normal (%)” value [5] was 98% and 93%, the “Population Pyknosed Nuclei (%)” value [5] was 8% and 12% and the “Population Tubulin-Different-Phenotype (%)” value [5] was 2% and 7%. For the same compound, the “Total Cell Count” value [5] was 454 and 182, the “Population Apoptotic (%)” value [6] was 92% and the “Population Fragmented Nuclei (%)” value [6] was 37% and 29%. The “Population Healthy Nuclei (%)” value [6] was 27% and 34%, the “Population Hoechst High Intensity Objects (%)” value [6] was 7% and the “Population Membrane Permeable-Phenotype (%)” value [6] was 25% and 42%. The “Population Mitochondria Different-Phenotype (%)” value [6] was 56% and 65%, the “Population Mitotic Cells (%)” value [6] was 7% and the “Population Normal (%)” value [6] was 92%. The “Population Pyknosed Nuclei (%)” value [6] was 35%, the “Population Tubulin-Different-Phenotype (%)” value [6] was 25% and 42% and the “Total Cell Count” value [6] was 241 and 127.

Reference: ChEMBL document CHEMBL5724801, “EUbOPEN Chemogenomics Library - Multiplex” (2024)
